The test system of assay [1] is Rattus norvegicus. The assay can be described thus: Percent decrease in serum cholesterol relative to OVX controls, at 0.01 mg/Kg compound dose. The assay is classed as functional. An outline of the steps:
(§1)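 Ovariectomized rats were dosed daily for 4 days, and serum cholesterol was measured. Values are mean percent decrease relative to OVX controls ± SEM, n ≥ 5 per group, with significance at p ≤ 0.05. ED50 is the dose reducing serum cholesterol by 50% relative to OVX controls.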

For assay [2], the species on record is Rattus norvegicus. The assay can be described thus: Dose required to reduce serum cholesterol by 50% relative to ovariectomized (OVX) controls. It is filed as functional. The method in brief:
as §1

The test system of assay [3] is Rattus norvegicus. The experiment in a line: Minimally effective dose(MED) (mg/kg body weight) at which a significant increase in EPO activity was observed in rats. It is filed as functional. To be noted: read-out: MED. An outline of the steps:
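Uterine eosinophil peroxidase (EPO) activity was measured in the 4-day ovariectomized rat assay. […] Activity at the MED is given as Vmax ± standard error.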

In assay [4] the test system is Rattus norvegicus. The experiment in a line: Percent decrease in serum cholesterol relative to OVX controls, at 1.0 mg/Kg compound dose. It is filed as functional. An outline of the steps:
as §1

For assay [5], the system named is MCF7. The assay can be described thus: Inhibition of estrogen-stimulated MCF-7 cell proliferation; not active. It is filed as functional, cell-based, Homo sapiens. The method in brief:
(§2)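 MCF-7 breast tumor cells were stimulated to proliferate with 10⁻¹¹ M 17β-estradiol, with test compound added to measure inhibition of that proliferation. IC50 was derived from the inhibition.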

For assay [6], the system named is MCF7. The experiment in a line: Inhibition of estrogen-stimulated MCF-7 cell proliferation. To be noted: Homo sapiens. It is filed as functional, cell-based. An outline of the steps:
as §2

In assay [7] the target is T1, Estrogen receptor (Rattus norvegicus) (UniProt P06211+Q62986).
Assay [8] deals with T1, Estrogen receptor (Rattus norvegicus). The assay can be described thus: Minimally effective dose(MED) (mg/kg body weight) at which a statistically significant (p<= 0.05) increase in uterine weight/body weight was observed. The assay is classed as functional, organism-based. The method in brief: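 A 4-day ovariectomized rat assay with daily dosing. Uterine weight/body weight was compared with OVX controls. The MED is the lowest dose (mg/kg) giving a significant increase (p ≤ 0.05). Activity at the MED is given as percent increase over OVX controls ± standard error.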

Some results are limits rather than exact numbers.

As to `CC/C(=C(\c1ccccc1)c1ccc(OCCN(C)C)cc1)c1ccccc1` [TAMOXIFEN], the Decrease with Rattus norvegicus [1] is recorded as 39.2%; with Rattus norvegicus [4], 71.1%. The ED50 (commonly the midpoint of the dose-response relation) in the assay listed under Rattus norvegicus [2] stood at 0.2 mg/kg. Besides, the minimal effective dose with Rattus norvegicus [3] came to 0.1 mg/kg.
Regarding `C#C[C@]1(O)CC[C@H]2[C@@H]3CCc4cc(O)ccc4[C@H]3CC[C@@]21C` [ETHINYL ESTRADIOL], the 50% inhibitory concentration (IC50) (usually the concentration that gives 50% inhibition) in the assay with MCF7 [5] is “Not Active”. In addition, the Decrease in the assay on Rattus norvegicus [1] was 57.1%. The compound also came in with an ED50 in the assay listed under Rattus norvegicus [2] of 0.005 mg/kg. In addition, in the assay with Rattus norvegicus [3], the minimal effective dose came out at 0.1 mg/kg.
The compound `CCN(CC)CCOc1ccc(C2Oc3cc(O)ccc3-c3sc4cc(O)ccc4c32)cc1` (configuration not stated) came in with an IC50 in the assay with MCF7 [6] of 8 nM. Moreover, the values for the Decrease in the assay with Rattus norvegicus [1] and in the assay on Rattus norvegicus [4] were 20.6% and 38.7%, respectively. This compound registered an ED50 in the assay filed under Rattus norvegicus [2] of over 10 mg/kg. In addition, the minimal effective dose in the assay with Rattus norvegicus [3] stood at 0.1 mg/kg. The MED in assay [7] stood at 0.1 mg/kg.
On to `Oc1ccc2c(c1)OC(c1ccc(OCCN3CCCCC3)cc1)c1c-2sc2ccccc12` (configuration not stated), for which the IC50 in the assay with MCF7 [6] was 20 nM. Further, the values for the Decrease in the assay on Rattus norvegicus [1] and in the assay with Rattus norvegicus [4] were 46.5% and 53.7%, respectively. In the assay filed under Rattus norvegicus [2], this compound came in with an ED50 of 0.5 mg/kg. The minimal effective dose in the assay on Rattus norvegicus [3] is over 10 mg/kg. The MED in assay [7] is over 10 mg/kg.
Compound `Oc1ccc2c(c1)OC(c1ccc(OCCN3CCCCC3)cc1)c1c-2sc2cc(O)ccc12` (configuration not stated) showed an IC50 in the assay with MCF7 [6] of 0.2 nM. The Decrease in the assay on Rattus norvegicus [1] was 62.2%; in the assay with Rattus norvegicus [4], 47.6%. Besides, the ED50 in the assay listed under Rattus norvegicus [2] amounted to 0.15 mg/kg. Besides, the minimal effective dose with Rattus norvegicus [3] is over 10 mg/kg. In assay [7], the MED was over 10 mg/kg.
As for `Oc1ccc2c(c1)OC(c1ccc(OCCN3CCCC3)cc1)c1c-2sc2cc(O)ccc12` (configuration not stated), the IC50 in the assay with MCF7 [6] stood at 0.6 nM. The figures for the Decrease with Rattus norvegicus [1] and with Rattus norvegicus [4] were 38.5% and 68%, respectively. In the assay listed under Rattus norvegicus [2], this compound returned an ED50 of 0.2 mg/kg. The minimal effective dose in the assay with Rattus norvegicus [3] is over 1 mg/kg. In addition, the MED in assay [7] was determined as 0.1 mg/kg.
`Oc1ccc2c(c1)OC(c1ccc(OCCN3CCOCC3)cc1)c1c-2sc2cc(O)ccc12` (configuration not stated) yielded an IC50 with MCF7 [6] of 6 nM. Besides, the Decrease with Rattus norvegicus [1] is -48.7%; in the assay on Rattus norvegicus [4], 14.3%. In addition, in the assay filed under Rattus norvegicus [2], the ED50 was over 10 mg/kg. For the same compound, the minimal effective dose in the assay on Rattus norvegicus [3] worked out at 1 mg/kg. Moreover, the MED in assay [7] was found to be 1 mg/kg.
For `COc1ccc2c(c1)OC(c1ccc(OCCN3CCCCC3)cc1)c1c-2sc2cc(OC)ccc12` (configuration not stated), in the assay on MCF7 [6], the IC50 was 100 nM.
`Oc1ccc2c3c(sc2c1)-c1ccccc1OC3c1ccc(OCCN2CCCCC2)cc1` (configuration not stated) came in with an IC50 with MCF7 [6] of 6 nM. Also, the Decrease in the assay on Rattus norvegicus [1] stood at 25.4%; in the assay on Rattus norvegicus [4], 51.5%. This compound also came in with an ED50 in the assay filed under Rattus norvegicus [2] of 1 mg/kg. Also, in the assay on Rattus norvegicus [3], the minimal effective dose is over 10 mg/kg. The same compound came in with an MED in assay [7] of over 10 mg/kg.
In the assay on MCF7 [6], `CC/C(=C(\c1ccc(O)cc1)c1ccc(OCCN(C)C)cc1)c1ccccc1` displayed an IC50 of […].
With `Oc1ccc2c(c1)OC(c1ccc(OCCN3CCCCC3)cc1)c1c-2oc2cc(O)ccc12` (configuration not stated), the IC50 in the assay on MCF7 [6] worked out at 0.7 nM. Besides, in the assay with Rattus norvegicus [1], the Decrease was found to be 17.4%. The ED50 in the assay filed under Rattus norvegicus [2] was over 10 mg/kg. Also, the minimal effective dose with Rattus norvegicus [3] is over 10 mg/kg. In addition, in assay [7], the MED is over 10 mg/kg.
`O=C1CCCN1CCOc1ccc(C2Oc3cc(O)ccc3-c3sc4cc(O)ccc4c32)cc1` (configuration not stated): the IC50 in the assay with MCF7 [6] is 9 nM. Further, the Decrease is reported as -15.2% with Rattus norvegicus [1] and 4.4% in the assay with Rattus norvegicus [4]. Further, the minimal effective dose in the assay with Rattus norvegicus [3] was over 3 mg/kg. In assay [7], this compound gave an MED of 3 mg/kg.
Regarding `c1ccc2c(c1)OC(c1ccc(OCCN3CCCCC3)cc1)c1c-2sc2ccccc12` (configuration not stated), in the assay with MCF7 [6], inhibition was half-maximal at 80 nM (IC50). Besides, in the assay on Rattus norvegicus [1], the Decrease is on record as 39.8%. For the same compound, in the assay listed under Rattus norvegicus [2], the 50% effective dose (ED50) stood at 0.7 mg/kg. Further, in the assay with Rattus norvegicus [3], the minimal effective dose is over 10 mg/kg. The compound also came in with an MED in assay [7] of 0.1 mg/kg.
Take `Oc1ccc2c(c1)OC(c1ccc(OCCN3CCCCC3)cc1)c1c-2ccc2cc(O)ccc12` (configuration not stated): the midpoint of inhibition in the assay with MCF7 [6], the IC50, lay at 0.4 nM. Also, the Decrease in the assay on Rattus norvegicus [1] is reported as 57.2%; in the assay with Rattus norvegicus [4], 65.7%. The 50% effect level in the assay listed under Rattus norvegicus [2] (ED50) was put at a dose of 0.02 mg/kg. The MED in assay [8] is over 10 mg/kg. Further, in the assay with Rattus norvegicus [3], the minimal effective dose is over 10 mg/kg.
In the assay with MCF7 [6], `CN(C)CCOc1ccc(C2Oc3cc(O)ccc3-c3sc4cc(O)ccc4c32)cc1` (configuration not stated) came in with an IC50 of 2 nM. Moreover, the Decrease with Rattus norvegicus [1] is reported as 40.1%; in the assay with Rattus norvegicus [4] it was 54.7%. Moreover, the 50% effect level in the assay filed under Rattus norvegicus [2] (ED50) was put at a dose of 0.5 mg/kg. Further, the minimal effective dose in the assay on Rattus norvegicus [3] worked out at 0.1 mg/kg. Moreover, in assay [7], the MED is 0.1 mg/kg.
The compound `O=C(c1ccc(OCCN2CCCCC2)cc1)c1c(-c2ccc(O)cc2)sc2cc(O)ccc12` [RALOXIFENE] yielded an IC50 with MCF7 [6] of […]. Besides, in the assay on Rattus norvegicus [1], the Decrease turned out to be 44.9%. The same compound displayed an ED50 in the assay listed under Rattus norvegicus [2] of […]. The minimal effective dose in the assay with Rattus norvegicus [3] is over 10 mg/kg.
